According to ChEMBL document CHEMBL1240360, “TMC278, a next-generation nonnucleoside reverse transcriptase inhibitor (NNRTI), active against wild-type and NNRTI-resistant HIV-1” (Antimicrob Agents Chemother, 2010):
pEC50: −log10 of the molar value.

What was measured:
[1] = tested on: Human immunodeficiency virus 1; assay: Antiviral activity against Human immunodeficiency virus 1 subtype D isolate 92UG001 infected in human PBMC cells by cell based assay; conditions: Human immunodeficiency virus 1, subtype D isolate 92UG001, PBMC
[2] = tested on: Human immunodeficiency virus 1; assay: Antiviral activity against Human immunodeficiency virus 1 subtype D isolate 92UG035 infected in human PBMC cells by cell based assay; conditions: Human immunodeficiency virus 1, subtype D 92UG035, PBMC
[3] = tested on: Human immunodeficiency virus 1; assay: Antiviral activity against Human immunodeficiency virus 1 subtype E isolate 92TH006 infected in human PBMC cells by cell based assay; conditions: Human immunodeficiency virus 1, subtype E 92TH006, PBMC
[4] = tested on: Human immunodeficiency virus 1; assay: Antiviral activity against Human immunodeficiency virus 1 subtype G isolate G3 infected in human PBMC cells by cell based assay; conditions: Human immunodeficiency virus 1, subtype G isolate G3, PBMC
[5] = tested on: Human immunodeficiency virus 1; assay: Antiviral activity against Human immunodeficiency virus 1 subtype G isolate JV1083 infected in human PBMC cells by cell based assay; conditions: Human immunodeficiency virus 1, subtype G isolate JV1083, PBMC
[6] = tested on: Human immunodeficiency virus 1; assay: Antiviral activity against Human immunodeficiency virus 1 subtype (H) infected in human MT4 cells assessed as reduction in virus induced cytopathicity; assay type: functional, organism-based
Procedure, shortened: (§1)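 Recombinant viruses were made by recombining patient-derived HIV-1 RT-PR sequences into an RT-PR-deleted HXB2 proviral clone transfected into MT4 cells. Subtype was assigned from PR/RT sequence by Smith-Waterman alignment to HXB2. MT4 cells (1.5 × 10^5/ml) were infected at MOI 0.01 with serially diluted compound for 5 days at 37°C. Viability was read by MTT and EC50 derived.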

[7] = tested on: Human immunodeficiency virus 1; assay: Antiviral activity against Human immunodeficiency virus 1 subtype D infected in human MT4 cells assessed as reduction in virus induced cytopathicity; assay type: functional, organism-based; procedure, shortened: as §1
[8] = tested on: Human immunodeficiency virus 1; assay: Antiviral activity against Human immunodeficiency virus 1 subtype F1 infected in human MT4 cells assessed as reduction in virus induced cytopathicity; assay type: functional, organism-based; conditions: Human immunodeficiency virus 1, subtype F1, MT4; procedure, shortened: as §1
[9] = tested on: Human immunodeficiency virus 1; assay: Antiviral activity against Human immunodeficiency virus 1 subtype C infected in human MT4 cells assessed as reduction in virus induced cytopathicity; assay type: functional, organism-based; procedure, shortened: as §1
[10] = tested on: Human immunodeficiency virus 1; assay: Antiviral activity against Human immunodeficiency virus 1 subtype BG infected in human MT4 cells assessed as reduction in virus induced cytopathicity; assay type: functional, organism-based; procedure, shortened: as §1
[11] = tested on: Human immunodeficiency virus 1; assay: Antiviral activity against Human immunodeficiency virus 1 subtype AE infected in human MT4 cells assessed as reduction in virus induced cytopathicity; assay type: functional, organism-based; procedure, shortened: as §1
[12] = tested on: Human immunodeficiency virus 1; assay: Antiviral activity against Human immunodeficiency virus 1 subtype A1 infected in human MT4 cells assessed as reduction in virus induced cytopathicity; assay type: functional, organism-based; conditions: Human immunodeficiency virus 1, subtype A1, MT4; procedure, shortened: as §1
[13] = tested on: Human immunodeficiency virus 1; assay: Antiviral activity against Human immunodeficiency virus 1 3B infected in human MT4 cells assessed as reduction in virus induced cytopathicity; assay type: functional, organism-based
Procedure, shortened: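 MT4 cells (1.5 × 10^5/ml) infected with HIV-1 IIIB at MOI 0.01 and added to serially diluted compound. Cultures incubated 5 days at 37°C under 5% CO2. Cell viability, as protection from virus-induced killing, read by MTT tetrazolium colorimetry. EC50 reported as median with first to third quartiles over n experiments.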

[14] = tested on: Human immunodeficiency virus 1; assay: Antiviral activity against Human immunodeficiency virus 1 subtype O misolate BCF01 infected in human PBMC cells by cell based assay; conditions: Human immunodeficiency virus 1, subtype O isolate BCF01, PBMC
[15] = tested on: Human immunodeficiency virus 1; assay: Antiviral activity against Human immunodeficiency virus 1 subtype O isolate BCF02 infected in human PBMC cells by cell based assay; conditions: Human immunodeficiency virus 1, subtype O isolate BCF02, PBMC
[16] = tested on: Human immunodeficiency virus 1; assay: Antiviral activity against Human immunodeficiency virus 1 group M subtype BG assessed as days to viral replication breakthrough at 10 nM by cell based assay; assay type: functional
[17] = tested on: Human immunodeficiency virus 1; assay: Antiviral activity against Human immunodeficiency virus 1 group M subtype C assessed as days to viral replication breakthrough at 10 nM by cell based assay; assay type: functional
[18] = tested on: Human immunodeficiency virus 1; assay: Antiviral activity against Human immunodeficiency virus 1 group M subtype D assessed as days to viral replication breakthrough at 10 nM by cell based assay; assay type: functional
[19] = tested on: Human immunodeficiency virus 1; assay: Antiviral activity against Human immunodeficiency virus 1 group M subtype F1 assessed as days to viral replication breakthrough at 10 nM by cell based assay; assay type: functional
[20] = tested on: Human immunodeficiency virus 1; assay: Antiviral activity against Human immunodeficiency virus 1 group M subtype H assessed as days to viral replication breakthrough at 10 nM by cell based assay; assay type: functional
[21] = tested on: Human immunodeficiency virus 1; assay: Antiviral activity against Human immunodeficiency virus 1 group M subtype AE assessed as days to viral replication breakthrough at 40 nM by cell based assay; assay type: functional
[22] = tested on: Human immunodeficiency virus 1; assay: Antiviral activity against Human immunodeficiency virus 1 group M subtype AG assessed as days to viral replication breakthrough at 40 nM by cell based assay; assay type: functional
[23] = tested on: Human immunodeficiency virus 1; assay: Antiviral activity against Human immunodeficiency virus 1 group M subtype BG assessed as days to viral replication breakthrough at 40 nM by cell based assay; assay type: functional
[24] = tested on: Human immunodeficiency virus 1; assay: Antiviral activity against Human immunodeficiency virus 1 group M subtype D assessed as days to viral replication breakthrough at 40 nM by cell based assay; assay type: functional
[25] = tested on: Human immunodeficiency virus 1; assay: Antiviral activity against Human immunodeficiency virus 1 subtype A isolate 92UG029 infected in human PBMC cells by cell based assay; conditions: Human immunodeficiency virus 1, subtype A isolate 92UG029, PBMC
[26] = tested on: Human immunodeficiency virus 1; assay: Antiviral activity against Human immunodeficiency virus 1 subtype A isolate 92UG037 infected in human PBMC cells by cell based assay; conditions: Human immunodeficiency virus 1, subtype A isolate 92UG037, PBMC
[27] = tested on: Human immunodeficiency virus 1; assay: Antiviral activity against Human immunodeficiency virus 1 subtype B isolate JR-CSF infected in human PBMC cells by cell based assay
[28] = tested on: Human immunodeficiency virus 1; assay: Antiviral activity against Human immunodeficiency virus 1 subtype B isolate WEJO infected in human PBMC cells by cell based assay
[29] = tested on: Human immunodeficiency virus 1; assay: Antiviral activity against Human immunodeficiency virus 1 subtype C isolate 92BR025 infected in human PBMC cells by cell based assay; conditions: Human immunodeficiency virus 1, subtype C isolate 92BR025, PBMC

Cc1cc(/C=C/C#N)cc(C)c1Nc1ccnc(Nc2ccc(C#N)cc2)n1 [RILPIVIRINE] gave a pEC50 [1] of 9.59, a pEC50 [2] of 10.15 and a pEC50 [3] of 10.10. It also gave a pEC50 [4] of 9.60, a pEC50 [5] of 9.59 and a pEC50 [6] of 9.62. It also gave a pEC50 [7] of 9.52, a pEC50 [8] of 9.68 and a pEC50 [9] of 9.52. The pEC50 [10] was 9.66, the pEC50 [11] was 9.68 and the pEC50 [12] was 9.36. The pEC50 [13] was 9.14, the pEC50 [14] was 8.50 and the pEC50 [15] was 8.54. For the same compound, the Activity [16] was 10 days, the Activity [17] was greater than 31 days and the Activity [18] was 20 days. The Activity [19] was greater than 31 days, the Activity [20] was greater than 31 days and the Activity [21] was greater than 31 days. For the same compound, the Activity [22] was greater than 31 days, the Activity [23] was 13 days and the Activity [24] was greater than 31 days. For the same compound, the pEC50 [25] was 9.36, the pEC50 [26] was 9.62 and the pEC50 [27] was 9.29. It also gave a pEC50 [28] of 10.10 and a pEC50 [29] of 9.48.
